Measurements reported in ChEMBL document CHEMBL1914334, “Discovery and characterization of potent and selective 4-oxo-4-(5-(5-phenyl-1,2,4-oxadiazol-3-yl)indolin-1-yl)butanoic acids as S1P₁ agonists” (Bioorg Med Chem Lett, 2011).

These compounds were tested against T1, Sphingosine 1-phosphate receptor 1 (Homo sapiens, UniProt P21453) (assay: Agonist activity at human S1P1 receptor).
Type: functional
Method in brief: (§1)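 Human S1P₁ cAMP HTRF read-out; each EC₅₀ is the mean of three or more replicates.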

T1 sequence (P21453 whole entry): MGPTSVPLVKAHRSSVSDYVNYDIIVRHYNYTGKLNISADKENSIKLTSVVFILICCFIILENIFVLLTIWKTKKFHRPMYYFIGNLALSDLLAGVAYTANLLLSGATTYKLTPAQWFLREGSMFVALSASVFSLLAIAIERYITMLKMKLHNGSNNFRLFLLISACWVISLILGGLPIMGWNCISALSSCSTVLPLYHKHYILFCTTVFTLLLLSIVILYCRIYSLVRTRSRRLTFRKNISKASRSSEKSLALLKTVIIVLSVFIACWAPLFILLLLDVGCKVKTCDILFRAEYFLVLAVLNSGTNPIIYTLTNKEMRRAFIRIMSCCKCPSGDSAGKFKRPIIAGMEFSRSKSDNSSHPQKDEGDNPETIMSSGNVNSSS

EC50 [nM]	SMILES
6.7	C=CCN(c1ccccc1)S(=O)(=O)c1cc(Cl)cc(Cl)c1
9.4	FC(F)(F)c1cc(-c2nc(-c3ccc4[nH]ncc4c3)no2)cc(C(F)(F)F)c1
372	CCN(c1ccc2[nH]ncc2c1)S(=O)(=O)c1cc(C(F)(F)F)cc(C(F)(F)F)c1

Each compound was assayed against T1, Sphingosine 1-phosphate receptor 1 (assay: Agonist activity at human S1P1 receptor expressed in HEK293 cells assessed as inhibition of forskolin-stimulated cAMP production after 1 hr by HTRF assay).
Type: functional, cell-based
Method in brief: as §1

SMILES	EC50 [nM]
CC[C@H](C)Oc1ccc(-c2nc(-c3ccc4c(c3)CCN4C(=O)CCC(=O)O)no2)cc1Cl	45
N#Cc1cc(-c2nc(-c3ccc4c(c3)CCN4C(=O)CCC(=O)O)no2)ccc1OC1CCCC1	18
COc1ccc(-c2nc(-c3ccc4c(c3)CCN4C(=O)CCC(=O)O)no2)cc1OC(F)(F)F	1
COc1ccc(-c2nc(-c3ccc4c(c3)CCN4C(=O)CCC(=O)O)no2)cc1Cl	11
COc1ccc(-c2nc(-c3ccc4c(c3)CCN4C(=O)CCC(=O)O)no2)cc1C#N	6.3
FC(F)(F)c1cc(-c2nc(N3CCc4[nH]ncc4C3)no2)cc(C(F)(F)F)c1	24
CCc1ccc(-c2nc(-c3ccc4c(c3)CCN4C(=O)CCC(=O)O)no2)cc1S(C)(=O)=O	38
CC(C)Oc1ccc(-c2nc(-c3ccc4c(c3)CCN4C(=O)CCC(=O)O)no2)cc1Br	4
O=C(O)CCC(=O)N1CCc2cc(-c3noc(-c4ccc(C5CCCC5)c(Cl)c4)n3)ccc21	0.82
O=C(O)CCC(=O)N1CCc2cc(-c3noc(-c4ccc(OC(F)(F)F)cc4)n3)ccc21	68
FC(F)(F)c1cc(-c2nc(N3CCc4[nH]cnc4C3)no2)cc(C(F)(F)F)c1	406
COc1cc(C#N)cc(-c2nc(-c3ccc4c(c3)CCN4C(=O)CCC(=O)O)no2)c1	10.3
COc1cc(-c2nc(-c3ccc4c(c3)CCN4C(=O)CCC(=O)O)no2)ccc1OC(F)F	1.5
O=C(O)CCC(=O)N1CCc2cc(-c3noc(-c4ccc(-c5cccs5)c(C(F)(F)F)c4)n3)ccc21	1.3
COc1ccc(-c2nc(-c3ccc4c(c3)CCN4C(=O)CCC(=O)O)no2)cc1C	18
COc1ccc2c(c1)CCN(c1noc(-c3cc(C(F)(F)F)cc(C(F)(F)F)c3)n1)C2	1
O=C(O)CCC(=O)N1CCc2cc(-c3noc(-c4ccc(Cl)c(OC(F)(F)F)c4)n3)ccc21	5.3

Second part, the compound after the results:

EC50 [nM]	SMILES
4.2	O=C(O)CCCCn1cc2cc(-c3noc(-c4cc(C(F)(F)F)cc(C(F)(F)F)c4)n3)ccc2n1
2.7	CCc1ccc(-c2nc(-c3ccc4c(c3)CCN4C(=O)CCC(=O)O)no2)cc1C(F)(F)F
369	O=C(O)CCCn1ncc2c1CCN(c1noc(-c3cc(C(F)(F)F)cc(C(F)(F)F)c3)n1)C2
11	COc1ccc(-c2nc(-c3ccc4c(c3)CCN4C(=O)CCC(=O)O)no2)cc1C(F)(F)F
9.8	O=C(O)CCn1ncc2cc(-c3noc(-c4cc(C(F)(F)F)cc(C(F)(F)F)c4)n3)ccc21
6.6	O=C(O)CCCC(=O)N1CCc2cc(-c3noc(-c4cc(C(F)(F)F)cc(C(F)(F)F)c4)n3)ccc21
37	FC(F)(F)c1cc(-c2nc(-c3ccc4c(c3)CCN4)no2)cc(C(F)(F)F)c1
> 100	CCOC(=O)CCn1ncc2cc(-c3noc(-c4cc(C(F)(F)F)cc(C(F)(F)F)c4)n3)ccc21
102	O=C(O)CC(=O)N1CCc2cc(-c3noc(-c4cc(C(F)(F)F)cc(C(F)(F)F)c4)n3)ccc21
4.9	O=C(O)CCCn1ncc2cc(-c3noc(-c4cc(C(F)(F)F)cc(C(F)(F)F)c4)n3)ccc21
6.1	O=C(O)CCN1CCc2cc(-c3noc(-c4cc(C(F)(F)F)cc(C(F)(F)F)c4)n3)ccc21
4.3	FC(F)(F)c1cc(-c2nc(-c3ccc4[nH]cnc4c3)no2)cc(C(F)(F)F)c1
297	COC(=O)CCCCn1cc2cc(-c3noc(-c4cc(C(F)(F)F)cc(C(F)(F)F)c4)n3)ccc2n1
54	O=C(O)COc1ccc2c(c1)CCN(c1noc(-c3cc(C(F)(F)F)cc(C(F)(F)F)c3)n1)C2
7.2	FC(F)(F)c1cc(-c2nc(-c3ccc4[nH]ncc4c3)no2)cc(C(F)(F)F)c1
41	O=C(O)CCC(=O)n1ccc2cc(-c3noc(-c4cc(C(F)(F)F)cc(C(F)(F)F)c4)n3)ccc21
75	FC(F)(F)c1cc(-c2nc(-c3ccc4[nH]ccc4c3)no2)cc(C(F)(F)F)c1
